The source made the active and inactive calls. The calls are words filed in the database; no cut-off is given here.
Assays:
[1] = system: A549; assay: Antiproliferative activity against human A549 cells assessed as inhibition of cell growth incubated for 48 hrs by MTT assay; format: functional, cell-based; conditions: A549, 48 h
How it was run: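 MTT read-out. Cells seeded at 5.0 × 10⁴ cells/ml and cultured 24 h, then exposed to the drug over a range of concentrations for 48 h, with matching DMSO as control. MTT (5 mg/ml) added for 4 h, supernatant removed, formazan dissolved in DMSO, OD read at 570 nm. Run in triplicate, mean ± SD (n = 3).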

[2] = target: Heat shock protein HSP 90-alpha (Homo sapiens) (UniProt P07900); assay: Inhibition of ATP binding to human HSP90 alpha at 5 to 10 uM preincubated for 30 mins followed by gamma phosphate-linked ATP sepharose addition and measured after 30 mins by ATP-binding sepharose assay based western blot analysis
How it was run: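 Purified human Hsp90α incubated on ice 30 min with compound or DMSO in 10 mM Tris-HCl pH 7.5, 50 mM KCl, 5 mM MgCl2, 2 mM DTT, 20 mM Na2MoO4, 0.01% NP-40. γ-phosphate-linked ATP-Sepharose then added, 30 min at 37 °C with frequent mixing. Resin washed and pelleted, bound Hsp90α detected by SDS-PAGE/Western blot.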

[3] = Binding affinity to GSH in PBS at 100 uM assessed as reduction in absorption at 440 nm incubated up to 30 mins by UV absorption analysis
How it was run: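 Compound (100 μM) mixed with GSH (100 μM), Cdc37 (1.5 μM) or Hsp90 (1.5 μM) in PBS containing 1% DMSO, incubated at 37 °C for 0, 5, 15 and 30 min. UV spectra scanned 200-500 nm, with absorbance at 440 nm compared against the 0 min value (A/A0). Mean ± SD, n = 3.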

[4] = target: T1, Hsp90 co-chaperone Cdc37 (Homo sapiens) (UniProt Q16543); assay: Binding affinity to Cdc37 in human A549 cells assessed as inhibition of HSP90-Cdc37 interaction by measuring increase in cleaved caspase-3 protein level at 1.25 to 5 uM incubated for 12 hrs by Western blot analysis; format: cell-based
T1 sequence (whole entry): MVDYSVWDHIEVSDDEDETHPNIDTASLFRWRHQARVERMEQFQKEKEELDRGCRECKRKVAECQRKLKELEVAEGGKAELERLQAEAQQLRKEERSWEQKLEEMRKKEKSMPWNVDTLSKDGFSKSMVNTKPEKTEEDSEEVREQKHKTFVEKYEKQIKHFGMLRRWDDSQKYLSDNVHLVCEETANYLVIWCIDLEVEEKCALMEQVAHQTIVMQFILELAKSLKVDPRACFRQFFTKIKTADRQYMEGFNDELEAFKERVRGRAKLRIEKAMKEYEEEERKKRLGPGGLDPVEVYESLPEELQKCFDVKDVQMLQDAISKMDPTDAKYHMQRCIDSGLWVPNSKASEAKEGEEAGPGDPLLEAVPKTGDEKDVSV
How it was run: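 A549 cells (5×10^5 per 6 cm dish) were allowed to settle 12 h, then treated with DMSO or compound at the indicated concentrations for 12 h. Lysates were adjusted to 3 mg/ml protein by BCA and resolved on 10% SDS-PAGE, then Western blotted. β-actin or Hsp90 served as the loading control. Three separate experiments, mean ± SD.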

[5] = system: A549; assay: Induction of morphological apoptosis in human A549 cells assessed as increase in cells with chromatin condensation at 0.3 to 1.2 uM incubated for 48 hrs by Hoechst 33342 and PI staining based fluorescence microscopic method; format: functional, cell-based
How it was run: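 A549 cells (4×10^5 per 6 cm dish) were grown 24 h, then exposed to compound at the indicated concentrations or DMSO for 48 h. After PBS washes, cells were stained with Hoechst 33342 (10 µg/ml) plus PI for 5 min at room temperature in the dark and imaged by fluorescence microscopy for nuclear morphology.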

[6] = system: A549; assay: Induction of apoptosis in human A549 cells assessed as viable cells at 0.3 uM incubated for 48 hrs by Annexin V-FITC and PI staining based flow cytometric analysis (reference value: 95.5%); format: functional; conditions: A549, 48 h, read-out: Activity
[7] = system: A549; assay: Induction of apoptosis in human A549 cells assessed as late apoptotic cells at 0.3 uM incubated for 48 hrs by Annexin V-FITC and PI staining based flow cytometric analysis (reference value: 3.0%); format: functional
[8] = system: A549; assay: Induction of apoptosis in human A549 cells assessed as necrotic cells at 0.3 uM incubated for 48 hrs by Annexin V-FITC and PI staining based flow cytometric analysis (reference value: 1.0%); format: functional
[9] = system: A549; assay: Induction of apoptosis in human A549 cells assessed as late apoptotic cells at 1.2 uM incubated for 48 hrs by Annexin V-FITC and PI staining based flow cytometric analysis (reference value: 3.0%); format: functional
How it was run: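 A549 cells (4×10^5 per 6 cm dish) cultured 24 h, then treated 48 h with compound or DMSO. Cells gently harvested, washed twice in cold PBS, resuspended in binding buffer with Annexin V and PI, stained 15 min at room temperature in the dark, analysed by flow cytometry. Mean ± SD, n = 3.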

[10] = system: A549; assay: Induction of cell cycle arrest in human A549 cells assessed as accumulation at G2 phase at 0.2 uM incubated for 24 hrs by PI staining based flow cytometric analysis (reference value: 19.37%); format: functional
How it was run: (§1)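 A549 cells (4×10^5 per 6 cm dish) were grown 24 h, then exposed to compound (0.2, 0.4, 0.8 μM) or DMSO for 24 h. Cells fixed in 75% ethanol at −20 °C for at least 12 h, treated with RNase A at 37 °C for 30 min, then stained with PI for 15 min in the dark. Analysed by flow cytometry, mean ± SD, n = 3.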

[11] = system: A549; assay: Induction of cell cycle arrest in human A549 cells assessed as accumulation at G2 phase at 0.4 uM incubated for 24 hrs by PI staining based flow cytometric analysis (reference value: 19.37%); format: functional; how it was run: as §1
[12] = system: A549; assay: Antiproliferative activity against human A549 cells assessed as inhibition of cell growth at 0.5 uM incubated for 48 hrs by MTT assay relative to control; format: functional; conditions: A549, 48 h, read-out: GI
[13] = system: A549; assay: Induction of mitochondrial membrane potential loss in human A549 cells assessed as cells with hyperpolarized mitochondria by measuring decrease in J-aggregates red fluorescence intensity at 0.2 uM incubated for 24 hrs by JC1 staining based fluorescence microscopic method (reference value: 98.4%); format: functional; parameters: scale not given: the % may be the effect or the level left
[14] = system: A549; assay: Induction of mitochondrial membrane potential loss in human A549 cells assessed as cells with depolarized mitochondria by measuring increase in J-monomer green fluorescence intensity at 0.8 uM incubated for 24 hrs by JC1 staining based fluorescence microscopic method (reference value: 1.5%); format: functional
[15] = system: A549; assay: Induction of mitochondrial membrane potential loss in human A549 cells assessed as cells with hyperpolarized mitochondria by measuring decrease in J-aggregates red fluorescence intensity at 0.4 uM incubated for 24 hrs by JC1 staining based fluorescence microscopic method (reference value: 98.4%); format: functional; parameters: scale not given: the % may be the effect or the level left
[16] = system: A549; assay: Induction of mitochondrial membrane potential loss in human A549 cells assessed as cells with hyperpolarized mitochondria by measuring decrease in J-aggregates red fluorescence intensity at 0.8 uM incubated for 24 hrs by JC1 staining based fluorescence microscopic method (reference value: 98.4%); format: functional; parameters: scale not given: the % may be the effect or the level left

IC50 [1]: 410 nM
inhibition [2]: inactive
Activity [3]: Active
inhibition [4]: Active
Compound: CC1=C(O)C(=O)C=C2C1=CC=C1[C@@]2(C)CC[C@@]2(C)[C@@H]3C[C@](C)(C(=O)OCCCOC(=O)/C=C(\C#N)c4ccc(F)cc4)CC[C@]3(C)CC[C@]12C
Activity [5]: Active
viability at 0.3 µM [6]: 85.2%
Activity [7]: 9.3%
Activity [8]: 3.3%
Activity [9]: 25.2%
Activity [10]: 16.78%
Activity [11]: 16%
inhibition of growth at 0.5 µM [12]: 65.1%
Activity [13]: 84.2%
Activity [14]: 26.2%
Activity [15]: 80%
Activity [16]: 72.8%
